Laboratory results reported in ChEMBL document CHEMBL3813688, “Synthesis, antitumor activity and mechanism of action of novel 1,3-thiazole derivatives containing hydrazide-hydrazone and carboxamide moiety” (Bioorg Med Chem Lett, 2016).
Values after ≈ are worked out from the molar mass of the structure shown.

Assays:
HepG2 [1] = assay: Cell cycle arrest in human HepG2 cells assessed as accumulation at G1 phase at 0.55 ug/ml after 48 hrs by propidium iodide staining based flow cytometry (reference value: 57.68 %); format: functional
HepG2 [2] = assay: Cell cycle arrest in human HepG2 cells assessed as accumulation at S phase after 48 hrs by propidium iodide staining based flow cytometry; format: functional
HepG2 [3] = assay: Cell cycle arrest in human HepG2 cells assessed as accumulation at G2 phase at 0.55 ug/ml after 48 hrs by propidium iodide staining based flow cytometry (reference value: 6.89 %); format: functional
HepG2 [4] = assay: Induction of apoptosis in human HepG2 cells assessed as early apoptotic cells at 0.55 ug/ml after 24 to 48 hrs by Annexin V-FITC/propidium iodide staining based flow cytometry (reference value: 2.5 %); format: functional
HepG2 [5] = assay: Cell cycle arrest in human HepG2 cells assessed as accumulation at sub-G1 phase at 0.55 ug/ml after 48 hrs by propidium iodide staining based flow cytometry relative to control; format: functional
HepG2 [6] = assay: Cell cycle arrest in human HepG2 cells assessed as accumulation at G2 phase at 1.1 ug/ml after 48 hrs by propidium iodide staining based flow cytometry (reference value: 6.89 %); format: functional
HepG2 [7] = assay: Cytotoxicity against human HepG2 cells assessed as cell growth inhibition at 20 ug/ml after 72 hrs by MTT assay; format: functional; conditions: HepG2, 72 h, read-out: GI
HepG2 [8] = assay: Cell cycle arrest in human HepG2 cells assessed as accumulation at sub-G1 phase at 1.1 ug/ml after 48 hrs by propidium iodide staining based flow cytometry relative to control; format: functional
HeLa = assay: Cytotoxicity against human HeLa cells assessed as cell growth inhibition after 72 hrs by MTT assay; format: functional, cell-based
Procedure, shortened: (§1)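 MTT growth assay in human cancer lines (MCF-7, HepG2, BGC-823, HeLa, A549), 72 h after treatment; 5-fluorouracil as reference. IC50 (μg/mL) taken as concentration giving 50% growth inhibition versus untreated control.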

A549 = assay: Cytotoxicity against human A549 cells assessed as cell growth inhibition after 72 hrs by MTT assay; format: functional, cell-based; conditions: A549, 72 h; procedure, shortened: as §1
HepG2 [9] = assay: Induction of apoptosis in human HepG2 cells assessed as viable cells at 0.55 ug/ml after 24 to 48 hrs by Annexin V-FITC/propidium iodide staining based flow cytometry (reference value: 95.6 %); format: functional; conditions: read-out: Activity
HepG2 [10] = assay: Induction of apoptosis in human HepG2 cells assessed as early apoptotic cells at 1.1 ug/ml after 24 to 48 hrs by Annexin V-FITC/propidium iodide staining based flow cytometry (reference value: 2.5 %); format: functional
HepG2 [11] = assay: Cell cycle arrest in human HepG2 cells assessed as accumulation at S phase at 1.1 ug/ml after 48 hrs by propidium iodide staining based flow cytometry (reference value: 35.42 %); format: functional
[12] = Cytotoxicity against human BCG823 cells assessed as cell growth inhibition after 72 hrs by MTT assay; format: functional, cell-based; conditions: BCG823, 72 h; procedure, shortened: as §1
HepG2 [13] = assay: Induction of apoptosis in human HepG2 cells assessed as late apoptotic cells at 1.1 ug/ml after 24 to 48 hrs by Annexin V-FITC/propidium iodide staining based flow cytometry (reference value: 0.1 %); format: functional
HepG2 [14] = assay: Induction of apoptosis in human HepG2 cells assessed as late apoptotic cells at 0.55 ug/ml after 24 to 48 hrs by Annexin V-FITC/propidium iodide staining based flow cytometry (reference value: 0.1 %); format: functional
HepG2 [15] = assay: Cytotoxicity against human HepG2 cells assessed as cell growth inhibition after 72 hrs by MTT assay; format: functional, cell-based; conditions: HepG2, 72 h; procedure, shortened: as §1
HepG2 [16] = assay: Induction of apoptosis in human HepG2 cells assessed as necrotic cells at 0.55 ug/ml after 24 to 48 hrs by Annexin V-FITC/propidium iodide staining based flow cytometry (reference value: 1.8 %); format: functional
HepG2 [17] = assay: Induction of apoptosis in human HepG2 cells assessed as viable cells at 1.1 ug/ml after 24 to 48 hrs by Annexin V-FITC/propidium iodide staining based flow cytometry (reference value: 95.6 %); format: functional; conditions: read-out: Activity
[18] = Cytotoxicity against human HL7702 cells assessed as cell growth inhibition after 72 hrs by MTT assay; format: cell-based; conditions: L02, 72 h
HepG2 [19] = assay: Induction of apoptosis in human HepG2 cells assessed as necrotic cells at 1.1 ug/ml after 24 to 48 hrs by Annexin V-FITC/propidium iodide staining based flow cytometry (reference value: 1.8 %); format: functional
HepG2 [20] = assay: Cell cycle arrest in human HepG2 cells assessed as accumulation at G1 phase at 1.1 ug/ml after 48 hrs by propidium iodide staining based flow cytometry (reference value: 57.68 %); format: functional
HepG2 [21] = assay: Cell cycle arrest in human HepG2 cells assessed as accumulation at S phase at 0.55 ug/ml after 48 hrs by propidium iodide staining based flow cytometry (reference value: 35.42 %); format: functional
MCF7 = assay: Cytotoxicity against human MCF7 cells assessed as cell growth inhibition after 72 hrs by MTT assay; format: functional, cell-based; conditions: MCF7, 72 h; procedure, shortened: as §1

Cc1nc(N(C)C(=O)NC(=O)c2c(F)cccc2F)sc1C(=O)N/N=C/c1ccccc1C(F)(F)F
Activity (HepG2 [1]): 41.02% | Activity (HepG2 [2]): Dose-dependent effect | Activity (HepG2 [3]): 2.11% | Activity (HepG2 [4]): 7% | Activity (HepG2 [5]): 34.5% | Activity (HepG2 [6]): 0% | inhibition of growth at 20 µg/mL (HepG2 [7]): 90% | Activity (HepG2 [8]): 66.72% | IC50 (HeLa): 6.51 µg/mL (≈ 12.4 µM) | IC50 (A549): 5.43 µg/mL (≈ 10.3 µM) | viability at 0.55 µg/mL (HepG2 [9]): 91.2% | Activity (HepG2 [10]): 16.5% | Activity (HepG2 [11]): 88.17% | IC50 [12]: 7.88 µg/mL (≈ 15 µM) | Activity (HepG2 [13]): 0.3% | Activity (HepG2 [14]): 0.4% | IC50 (HepG2 [15]): 1.11 µg/mL (≈ 2.11 µM) | Activity (HepG2 [16]): 1.4% | viability at 1.1 µg/mL (HepG2 [17]): 80.9% | IC50 [18]: 9.43 µg/mL (≈ 17.9 µM) | Activity (HepG2 [19]): 2.3% | Activity (HepG2 [20]): 11.83% | Activity (HepG2 [21]): 56.87% | IC50 (MCF7): 7.34 µg/mL (≈ 14 µM)
